# Data from ChEMBL document CHEMBL4130438, “6,7-Seco-ent-Kauranoids Derived from Oridonin as Potential Anticancer Agents” (J Nat Prod, 2017).
# Activity calls are given as the source filed them. No cut-off for these calls is given here.
# Experiments:
# MCF7 [1] = experiment: Cell cycle arrest in human MCF7 cells assessed as accumulation at G1 phase at 0.50 uM after 48 hrs by propidium iodide staining based flow cytometry (reference value: 70.27%); format: functional
# MCF7 [2] = experiment: Induction of apoptosis in human MCF7 cells assessed as increase in ERK phosphorylation after 48 hrs by Western blot analysis; format: functional, cell-based
# MCF7 [3] = experiment: Cell cycle arrest in human MCF7 cells assessed as accumulation at G2/M phase at 1 uM after 48 hrs by propidium iodide staining based flow cytometry (reference value: 12.72%); format: functional
# MCF7 [4] = experiment: Cell cycle arrest in human MCF7 cells assessed as accumulation at S phase at 1 uM after 48 hrs by propidium iodide staining based flow cytometry (reference value: 17.01%); format: functional
# Mus musculus = experiment: Toxicity in ICR mouse xenografted with […] cells assessed as effect on body weight loss at 10 to 20 mg/kg, iv qd administered for 14 consecutive days; format: organism-based; conditions: in vivo
# Method in brief: (§1)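 Male ICR mice, five weeks old, implanted s.c. in the right flank with 1 × 10^6 H22 cells. After 7 days, randomised into groups of eight. Given i.v. once daily for 14 days, 10 or 20 mg/kg in 10% DMF/2% poloxamer/88% saline; negative controls received 0.9% saline i.v., positive control 20 mg/kg oridonin. Body weight and tumour volume (L × W²/2) recorded every 2 days. Tumours excised and weighed at sacrifice; inhibition (%) = (1 − treated/control mean tumour weight) × 100.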
# MCF7 [5] = experiment: Cell cycle arrest in human MCF7 cells assessed as accumulation at G2/M phase at 0.25 uM after 48 hrs by propidium iodide staining based flow cytometry (reference value: 12.72%); format: functional
# MCF7 [6] = experiment: Induction of apoptosis in human MCF7 cells assessed as viable cells at 2 uM after 24 hrs by Annexin-V FITC/propidium iodide staining based flow cytometry (reference value: 97.5%); format: functional; conditions: MCF7, 24 h, read-out: Activity
# MCF7 [7] = experiment: Induction of apoptosis in human MCF7 cells assessed as late apoptotic cells at 0.25 uM after 24 hrs by Annexin-V FITC/propidium iodide staining based flow cytometry (reference value: 0.290%); format: functional
# MCF7 [8] = experiment: Induction of apoptosis in human MCF7 cells assessed as increase in caspase 3 expression level after 48 hrs by Western blot analysis; format: functional, cell-based
# MCF7 [9] = experiment: Induction of apoptosis in human MCF7 cells assessed as necrotic cells at 1 uM after 24 hrs by Annexin-V FITC/propidium iodide staining based flow cytometry (reference value: 0.610%); format: functional
# MCF7 [10] = experiment: Inhibition of colony formation in human MCF7 cells up to 600 nM incubated for 24 hrs followed by removal of media measured after 10 days by crystal violet staining based microscopy; format: functional, cell-based
# Method in brief: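 300 MCF-7 cells per well plated and incubated overnight, then exposed for 24 h to graded concentrations in DMSO (DMSO-only control). Medium removed and cells grown 10 days. Fixed in methanol 15 min, stained with 0.1% crystal violet 15 min; colonies of >50 cells counted. At least three independent experiments.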
# MCF7 [11] = experiment: Induction of apoptosis in human MCF7 cells assessed as early apoptotic cells at 0.50 uM after 24 hrs by Annexin-V FITC/propidium iodide staining based flow cytometry (reference value: 1.60%); format: functional
# MCF7 [12] = experiment: Cell cycle arrest in human MCF7 cells assessed as accumulation at S phase at 2 uM after 48 hrs by propidium iodide staining based flow cytometry (reference value: 17.01%); format: functional
# MCF7 [13] = experiment: Cell cycle arrest in human MCF7 cells assessed as accumulation at S phase at 0.50 uM after 48 hrs by propidium iodide staining based flow cytometry (reference value: 17.01%); format: functional
# MCF7 [14] = experiment: Induction of apoptosis in human MCF7 cells assessed as late apoptotic cells at 0.50 uM after 24 hrs by Annexin-V FITC/propidium iodide staining based flow cytometry (reference value: 0.290%); format: functional
# Bel-7402 = experiment: Cytotoxicity against human Bel7402 cells assessed as decrease in cell viability after 24 hrs by LDH release assay; format: functional, cell-based
# Method in brief: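 MCF-7 and Bel-7402 cells seeded at ~5 × 10^3 per well for 24 h, then exposed to compounds. LDH released into the medium measured with CytoTox-ONE reagent (10 min, ambient temperature) followed by stop solution. Fluorescence read at ex 560/em 590 nm.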
# MCF7 [15] = experiment: Cell cycle arrest in human MCF7 cells assessed as accumulation at G1 phase at 0.25 uM after 48 hrs by propidium iodide staining based flow cytometry (reference value: 70.27%); format: functional
# MCF7 [16] = experiment: Induction of apoptosis in human MCF7 cells assessed as necrotic cells at 0.25 uM after 24 hrs by Annexin-V FITC/propidium iodide staining based flow cytometry (reference value: 0.610%); format: functional
# MCF7 [17] = experiment: Induction of apoptosis in human MCF7 cells assessed as viable cells at 0.50 uM after 24 hrs by Annexin-V FITC/propidium iodide staining based flow cytometry (reference value: 97.5%); format: functional; conditions: MCF7, 24 h, read-out: Activity
# MCF7 [18] = experiment: Induction of apoptosis in human MCF7 cells assessed as early apoptotic cells at 0.25 uM after 24 hrs by Annexin-V FITC/propidium iodide staining based flow cytometry (reference value: 1.60%); format: functional
# MCF7 [19] = experiment: Induction of apoptosis in human MCF7 cells assessed as early apoptotic cells at 1 uM after 24 hrs by Annexin-V FITC/propidium iodide staining based flow cytometry (reference value: 1.60%); format: functional
# MCF7 [20] = experiment: Cell cycle arrest in human MCF7 cells assessed as accumulation at G2/M phase at 0.50 uM after 48 hrs by propidium iodide staining based flow cytometry (reference value: 12.72%); format: functional
# MCF7 [21] = experiment: Induction of apoptosis in human MCF7 cells assessed as viable cells at 0.25 uM after 24 hrs by Annexin-V FITC/propidium iodide staining based flow cytometry (reference value: 97.5%); format: functional; conditions: MCF7, 24 h, read-out: Activity
# MCF7 [22] = experiment: Induction of apoptosis in human MCF7 cells assessed as late apoptotic cells at 2 uM after 24 hrs by Annexin-V FITC/propidium iodide staining based flow cytometry (reference value: 0.290%); format: functional
# H22 [23] = experiment: Antitumor activity against […] cells xenografted in ICR mouse assessed as decrease in tumor weight at 10 to 20 mg/kg, iv qd administered for 14 consecutive days measured every 2 days; format: functional, organism-based; method in brief: as §1
# H22 [24] = experiment: Antitumor activity against […] cells xenografted in ICR mouse assessed as inhibition of tumor volume at 20 mg/kg, iv qd administered for 14 consecutive days measured every 2 days relative to control; format: functional; conditions: 14 days; method in brief: as §1
# MCF7 [25] = experiment: Induction of apoptosis in human MCF7 cells assessed as viable cells at 1 uM after 24 hrs by Annexin-V FITC/propidium iodide staining based flow cytometry (reference value: 97.5%); format: functional; conditions: MCF7, 24 h, read-out: Activity
# MCF7 [26] = experiment: Induction of apoptosis in human MCF7 cells after 24 hrs by Annexin-V FITC/propidium iodide staining based flow cytometry; format: functional, cell-based
# K562 = experiment: Antiproliferative activity against human K562 cells after 72 hrs by MTT assay; format: functional, cell-based; conditions: K562, 72 h
# Method in brief: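 Cells pre-incubated 24 h at 37 °C, 5% CO2 in 96-well plates, then exposed to a range of compound concentrations (DMSO ≤0.25%) for 72 h. Viable cells read by MTT colour at 570 nm. Performed in quadruplicate, repeated three times. IC50 reported as means ± SD, n = 3.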
compound,measurement,setting,value
C=C1C(=O)[C@@]23C(=O)OC[C@]4(C=CCC(C)(C)[C@H]4C=O)[C@@H]2CC[C@@H]1[C@H]3OC(=O)c1ccc(F)cc1,Activity,MCF7 [1],64.82%
same,Activity,MCF7 [2],Dose-dependent effect
same,Activity,MCF7 [3],21.23%
same,Activity,MCF7 [4],15.43%
same,Activity,Mus musculus,Non-Toxic
same,Activity,MCF7 [5],14.06%
same,viability at 2 µM,MCF7 [6],58.6%
same,Activity,MCF7 [7],5.51%
same,Activity,MCF7 [8],Dose-dependent effect
same,Activity,MCF7 [9],1.93%
same,inhibition,MCF7 [10],Active
same,Activity,MCF7 [11],9.75%
same,Activity,MCF7 [12],17.71%
same,Activity,MCF7 [13],15.71%
same,Activity,MCF7 [14],7.68%
same,Activity,Bel-7402,inactive
same,Activity,MCF7 [15],67.64%
same,Activity,MCF7 [16],0.649%
same,viability at 0.5 µM,MCF7 [17],81.7%
same,Activity,MCF7 [18],6.67%
same,Activity,MCF7 [19],10.2%
same,Activity,MCF7 [20],19.47%
same,viability at 0.25 µM,MCF7 [21],87.2%
same,Activity,MCF7 [22],24.7%
same,Activity,H22 [23],Active
same,inhibition in vivo at 20 mg/kg,H22 [24],52.5%
same,viability at 1 µM,MCF7 [25],72%
same,Activity,MCF7 [26],Dose-dependent effect
same,IC50,K562,690 nM
